≈ marks a conversion by molar mass, not a printed value. Calls of active or inactive are those of the source. The rule behind the calls is not given here.
Assays:
PANC-1 [1] = assay: Antiproliferative activity against human PANC1 cells after 48 hrs by MTT assay; format: functional, cell-based; settings: PANC-1, 48 h
Outline: (§1)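 Cells were seeded at 5×10^5 cells/mL overnight and exposed to graded compound concentrations for 48 h. MTT (5 mg/mL stock) was added for 4 h at 37 °C, and formazan was dissolved in DMSO. Absorbance was read at 570 nm. IC₅₀ was fitted from the curves; values are mean ± SD, n = 3.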

A549 = assay: Antiproliferative activity against human A549 cells after 48 hrs by MTT assay; format: functional, cell-based; settings: A549, 48 h; outline: as §1
MDA-MB-231 = assay: Antiproliferative activity against human MDA-MB-231 cells after 48 hrs by MTT assay; format: functional, cell-based; settings: MDA-MB-231, 48 h; outline: as §1
[2] = Intrinsic aqueous solubility of the compound; format: physicochemical; settings: read-out: Intrinsic_solubility
Outline: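 Intrinsic aqueous solubility and log D at pH 7.4 were measured on a pION Gemini Profiler.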

[3] = Cmax in rat at 10 mg/kg, po after 0.083 to 24 hrs by LC-MS/MS method; format: ADME, organism-based; design: dose 10 mg/kg, route oral; settings: in vivo
[4] = AUC (0 to t) in rat at 10 mg/kg, po after 0.083 to 24 hrs by LC-MS/MS method; format: ADME, organism-based; design: dose 10 mg/kg, time upper 24 hr, time lower 0.083 hr, route oral; settings: in vivo
[5] = Oral bioavailability in rat at 10 mg/kg after 0.083 to 24 hrs by LC-MS/MS method; format: ADME, organism-based; settings: in vivo
[6] = Cmax in rat at 10 mg/kg, iv after 0.083 to 24 hrs by LC-MS/MS method; format: ADME, organism-based; design: dose 10 mg/kg, route intravenous; settings: in vivo
[7] = Half life in rat at 10 mg/kg, iv after 0.083 to 24 hrs by LC-MS/MS method; format: ADME, organism-based; settings: in vivo
[8] = AUC (0 to t) in rat at 10 mg/kg, iv after 0.083 to 24 hrs by LC-MS/MS method; format: ADME, organism-based; design: time upper 24 hr, time lower 0.083 hr, dose 10 mg/kg, route intravenous; settings: in vivo
[9] = Cmax in rat at 10 mg/kg, ip after 0.083 to 24 hrs by LC-MS/MS method; format: ADME, organism-based; design: dose 10 mg/kg, route intraperitoneal; settings: in vivo
[10] = Half life in rat at 10 mg/kg, ip after 0.083 to 24 hrs by LC-MS/MS method; format: ADME, organism-based; settings: in vivo
PANC-1 [11] = assay: Induction of apoptosis in human PANC1 cells assessed as dead cells at 0.1 uM after 24 hrs by annexin V/propidium iodide staining-based flow cytometric method (reference value: 0.60%); format: functional
PANC-1 [12] = assay: Induction of apoptosis in human PANC1 cells assessed as early apoptotic cells at 1 uM after 24 hrs by annexin V/propidium iodide staining-based flow cytometric method (reference value: 7.25%); format: functional
PANC-1 [13] = assay: Induction of apoptosis in human PANC1 cells assessed as late apoptotic cells at 1 uM after 24 hrs by annexin V/propidium iodide staining-based flow cytometric method (reference value: 2.65%); format: functional
PANC-1 [14] = assay: Induction of apoptosis in human PANC1 cells assessed as dead cells at 1 uM after 24 hrs by annexin V/propidium iodide staining-based flow cytometric method (reference value: 0.60%); format: functional
PANC-1 [15] = assay: Induction of apoptosis in human PANC1 cells assessed as early apoptotic cells at 2 uM after 24 hrs by annexin V/propidium iodide staining-based flow cytometric method (reference value: 7.25%); format: functional
PANC-1 [16] = assay: Induction of apoptosis in human PANC1 cells assessed as viable cells at 2 uM after 24 hrs by annexin V/propidium iodide staining-based flow cytometric method (reference value: 89.5%); format: functional; settings: PANC-1, 24 h, read-out: Activity
PANC-1 [17] = assay: Induction of apoptosis in human PANC1 assessed as increase in cleaved caspase-3 levels at 0.1 to 1 uM after 24 hrs by Western blot method; format: functional, cell-based
Outline: (§2)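 PANC-1 cells were treated with graded compound concentrations for 24 h, then lysed. Proteins were separated by SDS-PAGE and blotted to PVDF. Blots were probed for PARP, cleaved PARP, caspase-3, cleaved caspase-3, caspase-9 and cleaved caspase-9, with GAPDH as loading control, and read by infrared imaging. Bands were quantified by densitometry as ratios normalized to GAPDH.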

PANC-1 [18] = assay: Induction of apoptosis in human PANC1 assessed as increase in cleaved caspase-9 levels at 0.1 to 1 uM after 24 hrs by Western blot method; format: functional, cell-based; outline: as §2
PANC-1 [19] = assay: Induction of apoptosis in human PANC1 assessed as decrease in caspase-9 levels at 0.1 to 1 uM after 24 hrs by Western blot method; format: functional, cell-based; outline: as §2
Mus musculus [20] = assay: Toxicity in nude mouse xenografted with human PANC1 cells assessed as effect on body weight at 15 to 60 mg/kg, ip administered every 2 days for 21 days measured during compound dosing; format: organism-based; settings: in vivo
Outline: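 Female nude mice were implanted s.c. in the right flank with 1×10^7 PANC-1 cells. After 4 weeks, mice with tumours averaging 100 mm³ were randomized into five groups. They were dosed i.p. at 15, 30 or 60 mg/kg every two days for 21 days and monitored for toxicity, tumour growth and body weight.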

[21] = molecular target: Hypoxia-inducible factor 1-alpha (Homo sapiens) (UniProt Q16665); assay: Inhibition of HIF-1alpha in human PANC1 cells assessed as downregulation of VEGF mRNA levels under hypoxia condition after 24 hrs by qRT-PCR method; format: cell-based
Hypoxia-inducible factor 1-alpha (Homo sapiens), sequence (Q16665 whole entry, looked up): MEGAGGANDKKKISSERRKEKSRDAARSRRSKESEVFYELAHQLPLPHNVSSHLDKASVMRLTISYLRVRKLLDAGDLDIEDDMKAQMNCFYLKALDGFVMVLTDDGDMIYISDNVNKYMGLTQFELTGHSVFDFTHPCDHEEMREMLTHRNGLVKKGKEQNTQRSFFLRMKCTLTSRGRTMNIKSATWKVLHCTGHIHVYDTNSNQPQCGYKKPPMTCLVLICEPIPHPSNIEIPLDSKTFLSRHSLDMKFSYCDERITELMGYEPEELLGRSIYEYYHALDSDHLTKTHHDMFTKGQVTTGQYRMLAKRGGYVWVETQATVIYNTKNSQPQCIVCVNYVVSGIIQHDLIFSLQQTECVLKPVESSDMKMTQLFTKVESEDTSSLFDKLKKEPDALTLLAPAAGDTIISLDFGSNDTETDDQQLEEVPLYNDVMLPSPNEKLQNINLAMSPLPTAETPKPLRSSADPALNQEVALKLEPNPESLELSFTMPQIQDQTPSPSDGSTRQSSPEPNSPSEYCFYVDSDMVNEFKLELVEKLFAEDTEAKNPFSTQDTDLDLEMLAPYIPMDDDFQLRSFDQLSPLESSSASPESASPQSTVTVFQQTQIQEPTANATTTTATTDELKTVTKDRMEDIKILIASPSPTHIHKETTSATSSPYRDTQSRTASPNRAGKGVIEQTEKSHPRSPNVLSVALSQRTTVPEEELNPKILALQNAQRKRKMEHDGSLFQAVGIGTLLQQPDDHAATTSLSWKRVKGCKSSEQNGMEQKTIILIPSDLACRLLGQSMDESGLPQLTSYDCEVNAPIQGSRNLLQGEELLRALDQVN
Outline: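 PANC-1 cells were exposed to hypoxia (1% O₂, 94% N₂, 5% CO₂, 37 °C) for 24 h with compound treatment. VEGF mRNA was measured by real-time qRT-PCR.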

HUVEC [22] = assay: Antimigratory activity against HUVEC at 1 uM by wound-healing assay; format: functional, cell-based; settings: Homo sapiens, TDE = time-dependent effect
Outline: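 HUVEC monolayers at 90% confluence were switched to serum-free medium and scratched with a pipette tip. Compound was added under hypoxia (1% O₂, 94% N₂, 5% CO₂, 37 °C) in the presence of PANC-1 conditioned medium. Wound closure was imaged by inverted-phase microscope at 12 h and 24 h.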

Mus musculus [23] = assay: Downregulation of CD31 expression in human PANC1 cells xenografted in nude mouse at 15 to 60 mg/kg, ip administered every 2 days for 21 days by immunohistochemical method; format: functional, organism-based
Outline: (§3)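 Tumors came from the PANC-1 nude-mouse xenografts dosed at 15, 30 or 60 mg/kg i.p. every two days for 21 days. Tumor sections were stained immunohistochemically with antibodies against CD31, HIF-1α and VEGF.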

Mus musculus [24] = assay: Downregulation of VEGF expression in human PANC1 cells xenografted in nude mouse at 15 to 60 mg/kg, ip administered every 2 days for 21 days by immunohistochemical method; format: functional, organism-based; outline: as §3
Mus musculus [25] = assay: Effect on HIF-1alpha expression in human PANC1 cells xenografted in nude mouse at 15 to 60 mg/kg, ip administered every 2 days for 21 days by immunohistochemical method; format: functional, organism-based; outline: as §3
HUVEC [26] = assay: Antiangiogenic activity in HUVEC assessed as inhibition of tube formation under hypoxia condition at 0.625 to 2.5 uM after 6 hrs by inverted microscopic method; settings: Homo sapiens

## Cc1c(C(=O)NC2CCN(C)CC2)oc2ccc(N(Cc3ccc(Br)cc3)S(=O)(=O)c3ccc(Br)cc3)cc12
PANC-1 [1]
  IC50: 1.07 µM
A549
  IC50: 2.68 µM
MDA-MB-231
  IC50: 1.9 µM
[2]
  solubility: 0.0302 mg/mL (≈ 44.7 µM)
[3]
  Cmax: 0.0806 µg/mL
[4]
  AUC(0-t): 1.08 µg·h/mL
[5]
  bioavailability: 15%
[6]
  Cmax: 3.1 µg/mL
[7]
  half-life: 7.68 h
[8]
  AUC(0-t): 7.22 µg·h/mL
[9]
  Cmax: 0.549 µg/mL
[10]
  half-life: 7.09 h
PANC-1 [11]
  Activity: 0.8%
PANC-1 [12]
  Activity: 3.55%
PANC-1 [13]
  Activity: 45.6%
PANC-1 [14]
  Activity: 0.2%
PANC-1 [15]
  Activity: 3.7%
PANC-1 [16]
  viability at 2 µM: 44.7%
PANC-1 [17]
  Activity: Active
PANC-1 [18]
  Activity: Active
PANC-1 [19]
  Activity: Active
Mus musculus [20]
  Activity: Non-Toxic
[21]
  inhibition: Dose-dependent effect
HUVEC [22]
  inhibition: Tde
Mus musculus [23]
  Activity: Active
Mus musculus [24]
  Activity: Active
Mus musculus [25]
  Activity: inactive
HUVEC [26]
  inhibition: Active
